Data on 14 molecules can be found in ChEMBL document CHEMBL4765286, “Identification and development of non-cytotoxic cell death modulators: Impact of sartans and derivatives on PPARγ activation and on growth of imatinib-resistant chronic myelogenous leukemia cells” (Eur J Med Chem, 2020).

The structures appear in SMILES notation. Activity calls are given as the source filed them. No cut-off for these calls is given here.

Data set [1] has as its target T1, Signal transducer and activator of transcription 5A (Homo sapiens) (UniProt P42229).
T1 sequence (whole entry): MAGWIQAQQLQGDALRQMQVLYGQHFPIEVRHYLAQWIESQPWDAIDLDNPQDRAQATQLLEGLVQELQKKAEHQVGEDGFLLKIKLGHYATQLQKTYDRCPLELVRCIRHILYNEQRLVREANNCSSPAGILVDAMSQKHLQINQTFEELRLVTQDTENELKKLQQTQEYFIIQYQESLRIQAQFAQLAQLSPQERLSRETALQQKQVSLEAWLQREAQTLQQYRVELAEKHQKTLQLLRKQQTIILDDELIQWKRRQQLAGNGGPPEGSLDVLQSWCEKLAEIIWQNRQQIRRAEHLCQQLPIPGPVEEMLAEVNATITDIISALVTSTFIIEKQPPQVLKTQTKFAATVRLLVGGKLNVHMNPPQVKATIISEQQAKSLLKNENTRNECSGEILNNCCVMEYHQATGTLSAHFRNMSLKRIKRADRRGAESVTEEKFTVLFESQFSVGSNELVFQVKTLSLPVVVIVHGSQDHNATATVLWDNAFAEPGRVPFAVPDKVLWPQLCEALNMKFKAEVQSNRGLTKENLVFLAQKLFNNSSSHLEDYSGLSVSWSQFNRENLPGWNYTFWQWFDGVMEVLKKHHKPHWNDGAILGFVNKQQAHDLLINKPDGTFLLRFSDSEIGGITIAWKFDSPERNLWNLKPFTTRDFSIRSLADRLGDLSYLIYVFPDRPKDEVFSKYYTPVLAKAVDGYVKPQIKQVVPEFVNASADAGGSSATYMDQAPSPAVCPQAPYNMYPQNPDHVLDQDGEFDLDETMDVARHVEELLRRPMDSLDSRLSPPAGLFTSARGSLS
Nature of the data set: Inhibition of STAT5 in imatinib-resistant human K562 cells assessed as effect on STAT5 expression in presence of imatinib at 10 uM measured after 6 hrs by Western blot assay. The format is cell-based. (In general: In western blotting, separated proteins are transferred to a membrane and probed.)

Data set [2] is described as follows: Modulation of cell death in imatinib-resistant human K562 cells assessed by increase in imatinib-mediated cell death in presence of presence of imatinib measured after 72 hrs by Propidium iodide stain based FACS assay (reference value: 17%). The format is functional. In general terms: Flow cytometry measures light scatter and fluorescence of single cells or particles in a stream.

Data set [3] deals with T1, Signal transducer and activator of transcription 5A (Homo sapiens). Nature of the data set: Inhibition of STAT5 phosphorylation in imatinib-resistant human K562 cells in presence of imatinib at 10 uM measured after 6 hrs by Western blot assay. The format is cell-based. The gist of the method: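 K562-resistant cells (a doxorubicin-resistant K562 subclone, KD225) kept in RPMI 1640 with 10% FCS. Cells received 1 µM imatinib alone or with 10 µM compound for 6 h. Immunoblots were probed for STAT5 and for pSTAT5 (Tyr694/699), with GAPDH as loading control, and developed by ECL. Densitometry was normalised to the imatinib-only control set to 100%.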

In data set [4] the test system is COS-7. Nature of the data set: Cytotoxicity against African green monkey COS7 cells assessed as effect on metabolic activity at 10 uM measured after 72 hrs by MTT assay. The format is ADME, cell-based. Conditions: chlorocebus aethiops, cos-7, 72 h. The gist of the method:
(§1)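 COS-7 cells seeded at 2×10^3 per well in triplicate, grown 24 h, then exposed to test agent or DMSO vehicle (final DMSO ≤0.1%) for 72 h. Metabolic activity read with a modified MTT (EZ4U) kit. Background from FCS-containing medium plus substrate subtracted. Expressed relative to vehicle control set to 100%. Mean +SD of ≥3 independent experiments.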

Data set [5] deals with COS-7. Nature of the data set: Cytotoxicity against African green monkey COS7 cells assessed as effect on metabolic activity at 20 uM measured after 72 hrs by MTT assay. The format is ADME, cell-based. As to conditions: chlorocebus aethiops, cos-7, 72 h. The gist of the method: as §1
Data set [6] can be described thus: Cytotoxicity against human HS5 cells assessed as cell death at 10 uM measured after 72 hrs by Propidium iodide stain based FACS analysis. Conditions: hs5, 72 h. The gist of the method:
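HS-5 cells seeded at 0.5×10^5 per well and treated with compound or DMSO vehicle (final DMSO ≤0.1%) for 72 h. Harvested cells stained with PI/Triton-X100 for 2 h at 4 °C. Dead cells were counted by flow cytometry as nuclei in the sub-G1 window. Mean +SEM of ≥3 independent experiments.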

Data set [7] is described as follows: Modulation of cell death in imatinib-resistant human K562 cells assessed by increase in imatinib-mediated cell death in presence of presence of imatinib at 2.5 uM measured after 72 hrs by Propidium iodide stain based FACS assay (reference value: 17%). The format is functional.
In data set [8] the target is T2, Peroxisome proliferator-activated receptor gamma (Homo sapiens, UniProt P37231).
T2 sequence (P37231 whole entry): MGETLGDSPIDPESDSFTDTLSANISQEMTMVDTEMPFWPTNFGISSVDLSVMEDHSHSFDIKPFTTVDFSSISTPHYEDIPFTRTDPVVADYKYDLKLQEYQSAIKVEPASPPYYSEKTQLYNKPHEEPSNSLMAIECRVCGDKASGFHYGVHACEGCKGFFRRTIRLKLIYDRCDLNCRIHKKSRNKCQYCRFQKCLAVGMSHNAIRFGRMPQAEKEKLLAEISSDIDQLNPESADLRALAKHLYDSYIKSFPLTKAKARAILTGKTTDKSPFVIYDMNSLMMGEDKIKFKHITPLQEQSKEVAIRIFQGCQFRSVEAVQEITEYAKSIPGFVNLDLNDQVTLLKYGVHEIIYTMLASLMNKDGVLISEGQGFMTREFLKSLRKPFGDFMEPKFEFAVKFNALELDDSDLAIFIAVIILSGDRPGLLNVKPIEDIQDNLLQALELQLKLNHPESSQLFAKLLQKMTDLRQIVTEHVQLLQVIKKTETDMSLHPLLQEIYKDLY
Nature of the data set: Agonist activity at human PPARgammaDEF receptor expressed in african green monkey COS7 cells transfected with pGal5-TK-pGL3/pRenilla-CMV assessed as intrinsic activity measured after 39 hrs by dual luciferase reporter assay. The format is cell-based. On the technique in general: A reporter such as luciferase makes a cellular process visible.

`CCCc1nc2c(C(=O)O)cccc2n1Cc1ccc(-c2ccccc2C(=O)OC)cc1`: the inhibition result in data set [1] is “inactive”. In addition, the Activity in data set [2] was 56%; in data set [4], “Non-Toxic”; in data set [5], “Non-Toxic”; in data set [6] it was “Non-Toxic”. In addition, the inhibition result in data set [3] is “Active”.
For `CCOc1nc2cccc(C(=O)OC(C)OC(=O)OC3CCCCC3)c2n1Cc1ccc(-c2ccccc2-c2nnn[nH]2)cc1` (centres undefined) [CANDESARTAN CILEXETIL], the Activity entry in data set [4], in data set [5] and in data set [6] was “Non-Toxic” each time.
As for `CCCCc1nc(Cl)c(CO)n1Cc1ccc(-c2ccccc2-c2nn[nH]n2)cc1` [LOSARTAN], the Activity result in data set [4], in data set [5] and in data set [6] was “Non-Toxic” throughout.
Regarding `CCCc1nc2c(C)cc(-c3nc4ccccc4n3C)cc2n1Cc1ccc(-c2ccccc2C(=O)O)cc1` [TELMISARTAN], the inhibition entry in data set [1] is “inactive”. Also, the Activity is reported as 63% in data set [2], “Non-Toxic” in data set [4], “Non-Toxic” in data set [5] and “Non-Toxic” in data set [6]. Further, the inhibition result in data set [3] was “Active”.
`CCc1ccc(CCOc2ccc(CC3SC(=O)NC3=O)cc2)nc1` (centres undefined) [PIOGLITAZONE]: the Activity entry in data set [4], in data set [5] and in data set [6] was “Non-Toxic” in each case.
For the molecule `CCCc1nc2c(C(=O)OC)cccc2n1Cc1ccc(-c2ccccc2C(=O)OC)cc1`, the Activity is listed as 50% in data set [7]; 83% in data set [2]; “Non-Toxic” in data set [4]; 20% in data set [5]; “Non-Toxic” in data set [6]. The inhibition entry in data set [1] was “inactive”. In data set [3], the inhibition entry is “Active”.
Regarding `CCCc1nc2cccc(C(=O)OC)c2n1Cc1ccc(-c2ccccc2C(=O)OC)cc1`, the Activity is 50% in data set [7]; 83% in data set [2]; “Non-Toxic” in data set [4]; “Non-Toxic” in data set [5]; “Non-Toxic” in data set [6]. Further, the inhibition result in data set [1] is “inactive”. The inhibition result in data set [3] is “Active”.
For the molecule `CCCc1nc(C(C)(C)O)c(C(=O)O)n1Cc1ccc(-c2ccccc2-c2nnn[nH]2)cc1` [OLMESARTAN], the Activity entry in data set [4], in data set [5] and in data set [6] was “Non-Toxic” each time.
Consider `CCCc1nc(C(C)(C)O)c(C(=O)OCc2oc(=O)oc2C)n1Cc1ccc(-c2ccccc2-c2nnn[nH]2)cc1` [OLMESARTAN MEDOXOMIL], for which the Activity result in data set [4], in data set [5] and in data set [6] was “Non-Toxic” throughout.
Consider `CCOc1nc2cccc(C(=O)O)c2n1Cc1ccc(-c2ccccc2-c2nnn[nH]2)cc1` [CANDESARTAN], for which the Activity is given as 42% in data set [2], “Non-Toxic” in data set [4], “Non-Toxic” in data set [5] and “Non-Toxic” in data set [6].
Consider `CCCc1nc2cccc(C(=O)O)c2n1Cc1ccc(-c2ccccc2C(=O)O)cc1`, for which the inhibition entry in data set [1] and in data set [3] was “inactive” throughout. The Activity is 12% in data set [2], “Non-Toxic” in data set [4], “Non-Toxic” in data set [5] and “Non-Toxic” in data set [6].
For `CCCCC1=NC2(CCCC2)C(=O)N1Cc1ccc(-c2ccccc2-c2nnn[nH]2)cc1` [IRBESARTAN], the Activity in data set [2] is recorded as 31%; in data set [4], “Non-Toxic”; in data set [5] it was “Non-Toxic”; in data set [6] it was “Non-Toxic”.
Consider `CCCc1nc2c(C(=O)O)cccc2n1Cc1ccc(-c2ccccc2C(=O)O)cc1`, for which the inhibition entry in data set [1] and in data set [3] was “inactive” in each case. Moreover, the Activity in data set [2] is 12%; in data set [4], “Non-Toxic”; in data set [5], “Non-Toxic”; in data set [6], “Non-Toxic”.
Broadly, the EC50 is the concentration needed to bring the measured effect to its halfway point. As to `CCCc1nc2c(C)cc(-c3nc4ccccc4n3C)cc2n1Cc1ccc(-c2ccccc2C(N)=O)cc1`, the Activity in data set [7] is listed as 50%; in data set [2], 89%; in data set [4], “Non-Toxic”; in data set [5], “Non-Toxic”; in data set [6] it was “Non-Toxic”. In addition, the inhibition entry in data set [1] is “inactive”. The inhibition entry in data set [3] is “Active”. Further, in data set [8], the EC50 was found to be 9.1 µM.
